In brackets after ≈: the same amount, converted by molar mass.
Assays:
Leishmania donovani = experiment: Antileishmanial activity against Leishmania donovani MHOM-ET-67/L82 amastigotes in mouse peritoneal macrophages; format: functional, organism-based
Procedure, shortened: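 Mouse peritoneal macrophages in RPMI 1640 with 10% heat-inactivated FBS were infected after 24 h with amastigotes at 3:1 (parasite:macrophage). Free parasites were removed at 4 h. Drug was added the next day and cells incubated for 96 h at 37 °C in 5% CO₂. Slides were MeOH-fixed and Giemsa-stained, and the infected/noninfected ratio counted microscopically as % of control. IC50 was obtained by linear regression.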

Plasmodium falciparum [1] = experiment: Antiplasmodial activity against Plasmodium falciparum NF54 in human erythrocytes by [3H]hypoxanthine uptake; format: functional, organism-based; details: NF54, 72 h
Procedure, shortened: (§1)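 [³H]hypoxanthine incorporation assay, modified. Infected human red cells were exposed to serial drug dilutions for 48 h at 37 °C under reduced O₂ and raised CO₂. [³H]hypoxanthine was then added and incubation continued for 24 h. Cells were harvested on glass-fibre filters and counted by liquid scintillation. IC50 was taken from the sigmoidal inhibition curve. Runs were in duplicate and repeated at least once.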

[2] = system: Trypanosoma brucei rhodesiense; experiment: Antitrypanosomal activity against Trypanosoma brucei rhodesiense STIB900 by Alamar blue assay; format: functional, organism-based
Procedure, shortened: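 Bloodstream parasites were grown in Minimum Essential Medium with 2-mercaptoethanol and 15% heat-inactivated horse serum, with serial drug dilutions, for 72 h at 37 °C in 5% CO₂. Alamar Blue was then added for 2–4 h more, and fluorescence read at excitation 530 nm and emission 590 nm. Signal was expressed as % of control to give IC50.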

[3] = Cytotoxicity against mouse peritoneal macrophages; format: cell-based, Macrophage; details: read-out: MIC
Plasmodium falciparum [4] = experiment: Antiplasmodial activity against Plasmodium falciparum K1 in human erythrocytes by [3H]hypoxanthine uptake; format: functional, organism-based; details: K1, 72 h; procedure, shortened: as §1
Trypanosoma cruzi = experiment: Antitrypanosomal activity against galactosidase gene containing Trypanosoma cruzi Tulahuen C2C4 trypomastigotes in rat L6 cells after 4 days; format: functional, organism-based; details: Tulahuen C2C4, L6, 96 h
Procedure, shortened: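 L-6 myoblasts were seeded at 2000 cells/well in RPMI 1640 with 10% FBS and 2 mM L-glutamine. After 24 h, 5000 trypomastigotes were added with serial drug dilutions. Plates were kept at 37 °C in 5% CO₂ for 4 days. CPRG/Nonidet substrate was added and colour read at 540 nm after 2–4 h. IC50 was taken from the sigmoidal inhibition curve.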

[5] = Cytotoxicity against rat L6 cells after 4 days; format: cell-based; details: read-out: MIC
Procedure, shortened: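 Uninfected L-6 myoblasts were run in the same format as the T. cruzi assay: RPMI 1640 with 10% FBS and 2 mM L-glutamine, same serial drug dilution, 37 °C, 5% CO₂. The MIC was judged microscopically after 4 days.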

Structure (SMILES)	IC50 (Leishmania donovani)	IC50 (Plasmodium falciparum [1])	IC50 [2]	MCC [3]	IC50 (Plasmodium falciparum [4])	IC50 (Trypanosoma cruzi)	MCC at 96 h [5]
COc1cc(OC)c(-c2ccc(OC)c3c(OC)cc(C)cc23)c2c1C(C)=N[C@@H](C)C2 [ANCISTROEALAINE A]	4.1 µg/mL (≈ 9.77 µM)	4 µg/mL (≈ 9.53 µM)	3.46 µg/mL (≈ 8.25 µM)	> 30 µg/mL	1.2 µg/mL (≈ 2.86 µM)	2.35 µg/mL (≈ 5.6 µM)	> 90 µg/mL
O=C(Cn1ccnc1[N+](=O)[O-])NCc1ccccc1 [BENZNIDAZOLE]						0.3 µg/mL (≈ 1.15 µM)	
Nc1nc(N)nc(Nc2ccc([As]3SCC(CO)S3)cc2)n1 (stereo unspecified) [MELARSOPROL]			0.0063 µg/mL				
COc1cc(OC)c2c(c1-c1ccc(O)c3c(OC)cc(C)cc13)C[C@H](C)N[C@H]2C [ANCISTROEALAINE B]	10 µg/mL (≈ 24.5 µM)	0.79 µg/mL (≈ 1.94 µM)	2.03 µg/mL (≈ 4.98 µM)	> 30 µg/mL	0.52 µg/mL (≈ 1.28 µM)	17.6 µg/mL (≈ 43.2 µM)	90 µg/mL
